The source of these data is ChEMBL document CHEMBL4043083, “Design and synthesis of bicyclic acetals as Beta Secretase (BACE1) inhibitors” (Bioorg Med Chem, 2017).

T1 sequence (P56817 whole entry): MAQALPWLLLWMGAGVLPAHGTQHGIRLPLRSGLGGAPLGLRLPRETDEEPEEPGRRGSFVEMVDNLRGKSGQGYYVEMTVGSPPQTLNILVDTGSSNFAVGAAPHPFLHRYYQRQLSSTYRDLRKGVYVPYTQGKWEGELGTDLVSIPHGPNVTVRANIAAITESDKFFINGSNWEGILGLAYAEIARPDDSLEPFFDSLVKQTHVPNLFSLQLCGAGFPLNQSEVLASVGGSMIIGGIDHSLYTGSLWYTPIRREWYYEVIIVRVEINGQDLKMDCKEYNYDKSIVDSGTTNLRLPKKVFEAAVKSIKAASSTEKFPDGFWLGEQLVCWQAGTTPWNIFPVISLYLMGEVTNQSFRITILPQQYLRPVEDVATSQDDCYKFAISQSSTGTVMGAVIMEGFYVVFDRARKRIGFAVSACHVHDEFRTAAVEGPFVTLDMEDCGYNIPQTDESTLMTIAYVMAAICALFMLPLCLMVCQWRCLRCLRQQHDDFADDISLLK

The first test has as its target T1, Beta-secretase 1 (Homo sapiens, UniProt P56817). Description: Inhibition of BACE1 (unknown origin) at 10 uM pre-incubated for 10 mins before addition of fluorescent substrate HiLyte FluorTM 488-Glu-Val-Asn-Leu-Asp-Ala-Glu-Phe-Lys and measured over 30 mins. The method in brief:
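BACE1 (1 µg/mL) preincubated with inhibitor at 10 µM, 10 min, 25 °C, then reaction started by adding the internally quenched substrate (QXL 520 quencher). Fluorescence (ex 490/em 520 nm) read over 30 min at 25 °C. Percent inhibition = (1−Vs/Vo)×100 from initial velocities with and without inhibitor.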
Regarding `COC(=O)[C@H](CC(C)C)N1C[C@@H]2O[C@@H](C(=O)N3CCCCC3)[C@@H](O2)C1=O`, the inhibition is 46%.
Same read-out and setting: the value for `CCOC(=O)N1CCN(C(=O)[C@@H]2O[C@@H]3O[C@H]2C(=S)N(Cc2ccccc2)[C@H]3Cc2ccccc2)CC1` was 16%; that for `O=C([C@@H]1O[C@@]2(c3ccccc3)CN(Cc3ccccc3)C(=O)[C@@H]1O2)N1CCOCC1` was 0%.
On the same count and under the same terms, the value for `O=C([C@@H]1O[C@@H]2O[C@H]1C(=O)N(Cc1ccccc1)[C@H]2Cc1ccccc1)N1CCCCC1` was 15%; that for `C#CCNC(=O)[C@@H]1O[C@@H]2O[C@H]1C(=O)N(Cc1ccccc1)[C@H]2Cc1ccccc1` was 29%; that for `COC(=O)[C@@H]1O[C@H]2CN(Cc3ccccc3)C(=S)[C@@H]1O2` was 16%.
The same measure, in the same setting: the value for `CC(C)C[C@@H](CO)NC(=O)[C@@H]1O[C@H]2CN(Cc3ccccc3)C(=O)[C@@H]1O2` was 8%; that for `O=C([C@@H]1O[C@@H]2O[C@H]1C(=S)N(Cc1ccccc1)[C@H]2Cc1ccccc1)N1CCOCC1` was 0%.
Compound `CC(C)C[C@H](CO)NC(=O)[C@H]1O[C@@H]2CN(Cc3ccccc3)C(=O)[C@H]1O2` showed an inhibition of 0%.
In the case of `CC(C)C[C@@H](CO)NC(=O)[C@H]1O[C@@H]2CN(Cc3ccccc3)C(=O)[C@H]1O2`, the inhibition is 0%.
In the case of `O=C(NC1CCCCC1)[C@@H]1O[C@@]2(c3ccccc3)CN(C(c3ccccc3)c3ccccc3)C(=O)[C@@H]1O2`, the inhibition is 0%.
Consider `CC(C)C[C@H](CO)NC(=O)[C@@H]1O[C@H]2CN(Cc3ccccc3)C(=O)[C@@H]1O2`, for which the inhibition amounted to 0%.
On the same count and under the same terms, the same measure for `O=C([C@@H]1O[C@H]2CN(Cc3ccccc3)C(=O)[C@@H]1O2)N1CCCCC1`: 36%; for `COC(=O)[C@@H]1O[C@@H]2O[C@H]1C(=S)N(Cc1ccccc1)[C@H]2Cc1ccccc1`: 61%; for `O=C([C@@H]1O[C@H]2CN(Cc3ccccc3)C(=S)[C@@H]1O2)N1CCOCC1`: 10%.
`O=C([C@H]1O[C@H]2O[C@@H]1C(=S)N(Cc1ccccc1)[C@@H]2Cc1ccccc1)N1CCOCC1`: the inhibition is 32%.
The compound `COC(=O)[C@H]1O[C@H]2O[C@@H]1C(=S)N(Cc1ccccc1)[C@@H]2Cc1ccccc1` displayed an inhibition of 9%.
Regarding `CCOC(=O)N1CCN(C(=O)[C@@H]2O[C@H]3CN(Cc4ccccc4)C(=S)[C@@H]2O3)CC1`, the inhibition turned out to be 0%.
Still for that read-out and setting: the value for `CCOC(=O)N1CCN(C(=O)[C@H]2O[C@H]3O[C@@H]2C(=S)N(Cc2ccccc2)[C@@H]3Cc2ccccc2)CC1` was 5%.
Take `C#CCNC(=O)[C@@H]1O[C@H]2CN(Cc3ccccc3)C[C@@H]1O2`: the inhibition amounted to 0%.
Same read-out and setting: the value for `COC(=O)[C@H](c1ccccc1)N1C[C@@H]2O[C@@H](C(=O)N3CCCCC3)[C@@H](O2)C1=O` was 0%.

A further test has as its target T1, Beta-secretase 1. Kind of test: Inhibition of BACE1 (unknown origin) pre-incubated for 10 mins before addition of fluorescent substrate HiLyte FluorTM 488-Glu-Val-Asn-Leu-Asp-Ala-Glu-Phe-Lys and measured over 30 mins. The essentials: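 Kit-based fluorometric BACE1 assay. Enzyme at 1 µg/mL, preincubated 10 min at 25 °C with inhibitor across 0.003–30 µM before substrate (QXL 520-quenched) addition. Initial velocities taken from ex 490/em 520 nm fluorescence over 30 min at 25 °C. IC50 from the dose-response, run in triplicate in three independent experiments, given as mean ± SD.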
For `COC(=O)[C@@H]1O[C@@H]2O[C@H]1C(=S)N(Cc1ccccc1)[C@H]2Cc1ccccc1`, the IC50 worked out at 2.6 µM.
